# According to ChEMBL document CHEMBL5712903, “Limitations of current in vitro models for testing the clinical potential of epigenetic inhibitors for treatment of pediatric ependymoma” (Oncotarget, 2018):
# Activity calls are given as the source filed them. The calls are words filed in the database; no cut-off is given here.
# Experiments:
# [1] = target: Histone-lysine N-methyltransferase EZH2 (Homo sapiens) (UniProt Q15910); test: Inhibition of EZH2 in human EPN9 cells assessed as increase in cell death incubated for 120 hrs by LDH release assay; assay type: cell-based
# Sequence of Histone-lysine N-methyltransferase EZH2 (Homo sapiens) (Q15910 whole entry, looked up): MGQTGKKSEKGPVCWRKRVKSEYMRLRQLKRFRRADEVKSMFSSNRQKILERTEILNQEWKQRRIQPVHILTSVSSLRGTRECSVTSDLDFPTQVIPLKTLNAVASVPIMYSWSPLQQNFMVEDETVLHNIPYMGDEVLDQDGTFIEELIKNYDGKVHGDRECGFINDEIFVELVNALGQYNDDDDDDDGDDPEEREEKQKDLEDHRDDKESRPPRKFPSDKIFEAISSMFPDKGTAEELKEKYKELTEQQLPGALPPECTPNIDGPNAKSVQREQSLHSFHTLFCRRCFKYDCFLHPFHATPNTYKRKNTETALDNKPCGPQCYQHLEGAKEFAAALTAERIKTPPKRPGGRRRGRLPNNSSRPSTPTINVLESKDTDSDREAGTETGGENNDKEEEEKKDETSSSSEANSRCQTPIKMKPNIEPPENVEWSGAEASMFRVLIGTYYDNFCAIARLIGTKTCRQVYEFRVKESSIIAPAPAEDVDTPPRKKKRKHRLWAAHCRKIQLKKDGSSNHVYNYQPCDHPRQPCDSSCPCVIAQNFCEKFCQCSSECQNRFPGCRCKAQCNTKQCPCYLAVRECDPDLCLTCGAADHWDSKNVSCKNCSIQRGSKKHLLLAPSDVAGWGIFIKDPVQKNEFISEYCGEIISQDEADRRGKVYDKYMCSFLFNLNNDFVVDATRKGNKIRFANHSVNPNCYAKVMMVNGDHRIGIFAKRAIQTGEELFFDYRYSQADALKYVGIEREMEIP
# Method in brief: (§1)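 GSK343 or vehicle was added to cells plated in 96 wells the previous day. Drug was replenished after 72 hrs, and cell death was measured by LDH release kit at 120 hrs. Each condition in triplicate, three independent repeats.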
# [2] = target: Histone-lysine N-methyltransferase EZH2 (Homo sapiens) (UniProt Q15910); test: Inhibition of EZH2 in human EPN1 cells assessed as increase in cell death incubated for 120 hrs by LDH release assay; assay type: cell-based; method in brief: as §1
# [3] = target: Histone-lysine N-methyltransferase EZH2 (Homo sapiens) (UniProt Q15910); test: Inhibition of EZH2 in human BXD-1425EPN cells assessed as increase in cell death incubated for 120 hrs by LDH release assay; assay type: cell-based; method in brief: as §1
# [4] = target: Histone-lysine N-methyltransferase EZH2 (Homo sapiens) (UniProt Q15910); test: Inhibition of EZH2 in human DKFZ-EP1 cells assessed as increase in cell death incubated for 120 hrs by LDH release assay; assay type: cell-based; method in brief: as §1
# [5] = target: Histone-lysine N-methyltransferase EZH2 (Homo sapiens) (UniProt Q15910); test: Inhibition of EZH2 in human DKFZ-EP1 cells assessed as increase in decitabine induced cytotoxicity at 2.5 to 40 uM measured after 96 hrs in presence of decitabine by MTT assay; assay type: cell-based; conditions: dose 2.5-40 µM
# Method in brief: (§2)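 Cells were pretreated 48 hrs with decitabine, then GSK343 was added and incubation continued for a further 96 hrs before MTT viability was read. Drugs were at a fixed ratio from single-agent IC50s (0.125–4 times IC50). Triplicates, three independent repeats, % versus vehicle.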
# [6] = target: Histone-lysine N-methyltransferase EZH2 (Homo sapiens) (UniProt Q15910); test: Inhibition of EZH2 in human BXD-1425EPN cells assessed as increase in decitabine induced cytotoxicity at 2.5 to 80 uM measured after 96 hrs in presence of decitabine by MTT assay; assay type: cell-based; conditions: dose 2.5-80 µM; method in brief: as §2
# [7] = target: Histone-lysine N-methyltransferase EZH2 (Homo sapiens) (UniProt Q15910); test: Inhibition of EZH2 in human EPN1 cells assessed as increase in decitabine induced cytotoxicity at 2.5 to 80 uM measured after 96 hrs in presence of decitabine by MTT assay; assay type: cell-based; conditions: dose 2.5-80 µM; method in brief: as §2
# [8] = target: Histone-lysine N-methyltransferase EZH2 (Homo sapiens) (UniProt Q15910); test: Inhibition of EZH2 in human EPN9 cells assessed as increase in decitabine induced cytotoxicity at 2.5 to 80 uM measured after 96 hrs in presence of decitabine by MTT assay; assay type: cell-based; conditions: dose 2.5-80 µM; method in brief: as §2
# [9] = Cytotoxicity against human fetal NSC assessed as reduction in cell vaibility incubated for 48 hrs by alamar blue assay; conditions: human fetal neural stem cells (NSC)
# [10] = target: Histone-lysine N-methyltransferase EZH2 (Homo sapiens) (UniProt Q15910); test: Inhibition of EZH2 in human EPN1 cells assessed as decrease in cell viability at 2.5 to 80 uM incubated for 72 hrs in presence of vorinostat by MTT assay; conditions: dose 2.5-80 µM
# [11] = target: Histone-lysine N-methyltransferase EZH2 (Homo sapiens) (UniProt Q15910); test: Inhibition of EZH2 in human BXD-1425EPN cells assessed as decrease in cell viability at 2.5 to 80 uM incubated for 72 hrs in presence of vorinostat by MTT assay; conditions: dose 2.5-80 µM
# [12] = Antiproliferative activity against human BXD-1425EPN cells assessed as reduction in cell viability incubated for 144 hrs by MTT assay; assay type: functional, cell-based
# Method in brief: (§3)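 Ependymoma cells were seeded in 96-well plates and left overnight, then given decitabine or DMSO vehicle. Decitabine was replenished at 24 and 48 hrs, and MTT viability was read 144 hrs after the start. BXD-1425EPN and DKFZ-EP1 were grown in DMEM with 10% FBS; EPN1, EPN8, EPN9 and EPN10 in DMEM with 15% FBS. Triplicates, three independent repeats, % viable versus vehicle; IC50 estimated from dose-response curves.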
# [13] = Antiproliferative activity against human DKFZ-EP1 cells assessed as reduction in cell viability incubated for 144 hrs by MTT assay; assay type: functional, cell-based; conditions: DKFZ-EP1, 144 h; method in brief: as §3
# [14] = Antiproliferative activity against human EPN1 cells assessed as reduction in cell viability incubated for 144 hrs by MTT assay; assay type: functional, cell-based; conditions: EPN1, 144 h; method in brief: as §3
# [15] = Antiproliferative activity against human EPN8 cells assessed as reduction in cell viability incubated for 144 hrs by MTT assay; assay type: functional, cell-based; conditions: EPN8, 144 h; method in brief: as §3
# [16] = Antiproliferative activity against human EPN9 cells assessed as reduction in cell viability incubated for 144 hrs by MTT assay; assay type: functional, cell-based; conditions: EPN9, 144 h; method in brief: as §3
# [17] = Antiproliferative activity against human EPN10 cells assessed as reduction in cell viability incubated for 144 hrs by MTT assay; assay type: functional, cell-based; conditions: EPN10, 144 h; method in brief: as §3
# BXD-1425EPN = test: Induction of cell death in human BXD-1425EPN cells incubated for 144 hrs by LDH release assay; assay type: functional, cell-based
# Method in brief: (§4)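 LDH cytotoxicity kit read-out of cell death after 144 hrs of decitabine or vehicle exposure. Cells were plated in 96 wells and left overnight before dosing, with decitabine replenished at 24 and 48 hrs. Triplicates in three independent repeats. All drugs were dissolved in DMSO.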
# DKFZ-EP1 = test: Induction of cell death in human DKFZ-EP1 cells incubated for 144 hrs by LDH release assay; assay type: functional, cell-based; method in brief: as §4
# EPN1 = test: Induction of cell death in human EPN1 cells incubated for 144 hrs by LDH release assay; assay type: functional, cell-based; method in brief: as §4
# EPN9 = test: Induction of cell death in human EPN9 cells incubated for 144 hrs by LDH release assay; assay type: functional, cell-based; method in brief: as §4
structure (smiles),measurement,setting,value
CCCc1cc(C)[nH]c(=O)c1CNC(=O)c1cc(-c2ccnc(N3CCN(C)CC3)c2)cc2c1cnn2C(C)C,inhibition,[1],Active
same,inhibition,[2],Active
same,inhibition,[3],Active
same,inhibition,[4],Active
same,inhibition,[5],inactive
same,inhibition,[6],inactive
same,inhibition,[7],inactive
same,inhibition,[8],inactive
same,IC50 at 48 h,[9],9000 nM
same,inhibition,[10],Active
same,inhibition,[11],Active
Nc1ncn([C@H]2C[C@H](O)[C@@H](CO)O2)c(=O)n1 [DECITABINE],IC50,[12],400 nM
same,IC50,[13],≥ 50 nM
same,IC50,[14],≥ 50 nM
same,IC50,[15],50 nM
same,IC50,[16],≥ 50 nM
same,IC50,[17],≥ 50 nM
same,Activity,BXD-1425EPN,inactive
same,Activity,DKFZ-EP1,inactive
same,Activity,EPN1,inactive
same,Activity,EPN9,inactive
Cc1[nH]c2ccccc2c1CCNCc1ccc(/C=C/C(=O)NO)cc1 [PANOBINOSTAT],IC50 at 48 h,[9],80 nM
